Data as given in ChEMBL document CHEMBL4689842, “EUbOPEN Chemogenomics Library wave 1” (2021).

Tests used:
HEK-293T = assay: Multiplex assay against HEK293T; format: toxicity, cell-based; settings: human;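 on Population Tubulin-Different-Phenotype (%): share of the cells with healthy nuclei that show this phenotype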
Method in brief: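 At seeding, live cells were stained with Hoechst33342, BioTracker Green Microtubule Cytoskeleton Dye, MitoTracker Red and Annexin V Alexa Fluor 680. After compound addition they were imaged on a CQ1 microscope at 37°C and 5% CO2, and CellPathfinder machine-learning gating sorted them into Hoechst high-intensity objects or normal cells, with normal cells further split into healthy, pyknosed or fragmented nuclei and pyknosed cells into mitotic or apoptotic. Tubulin, mitochondrial-mass and membrane-permeability phenotypes are given as per cents of cells with healthy nuclei.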

Fibroblast = assay: Incucyte cell viability with human fibroblast; format: toxicity, cell-based; settings: 10 µM, compound concentration 10 uM; further: filed as whole numbers so only -1 and 0 and 1 occur
[1] = 12 h, 1 µM, compound concentration 1 uM, replicate 1
[2] = 12 h, 1 µM, compound concentration 1 uM, replicate 2
[3] = 12 h, 10 µM, compound concentration 10 uM, replicate 1
[4] = 12 h, 10 µM, compound concentration 10 uM, replicate 2
[5] = 24 h, 1 µM, compound concentration 1 uM, replicate 1
[6] = 24 h, 1 µM, compound concentration 1 uM, replicate 2
[7] = 24 h, 10 µM, compound concentration 10 uM, replicate 1
[8] = 24 h, 10 µM, compound concentration 10 uM, replicate 2

Cl.Cl.NC1(c2ccc(-c3nc4ccn5c(=O)[nH]nc5c4cc3-c3ccccc3)cc2)CCC1
Population Apoptotic (%) (HEK-293T; [1]): 25%
Population Fragmented Nuclei (%) (HEK-293T; [1]): 19%
Population Healthy Nuclei (%) (HEK-293T; [1]): 63%
Population Hoechst High Intensity Objects (%) (HEK-293T; [1]): 20%
Population Membrane Permeable-Phenotype (%) (HEK-293T; [1]): 13%
Population Mitochondria Different-Phenotype (%) (HEK-293T; [1]): 10%
Population Mitotic Cells (%) (HEK-293T; [1]): 74%
Population Normal (%) (HEK-293T; [1]): 79%
Population Pyknosed Nuclei (%) (HEK-293T; [1]): 17%
Population Tubulin-Different-Phenotype (%) (HEK-293T; [1]): 15%
Total Cell Count (HEK-293T; [1]): 657
Population Apoptotic (%) (HEK-293T; [2]): 11%
Population Fragmented Nuclei (%) (HEK-293T; [2]): 8%
Population Healthy Nuclei (%) (HEK-293T; [2]): 85%
Population Hoechst High Intensity Objects (%) (HEK-293T; [2]): 5%
Population Membrane Permeable-Phenotype (%) (HEK-293T; [2]): 6%
Population Mitochondria Different-Phenotype (%) (HEK-293T; [2]): 20%
Population Mitotic Cells (%) (HEK-293T; [2]): 88%
Population Normal (%) (HEK-293T; [2]): 94%
Population Pyknosed Nuclei (%) (HEK-293T; [2]): 6%
Population Tubulin-Different-Phenotype (%) (HEK-293T; [2]): 34%
Total Cell Count (HEK-293T; [2]): 1341
Population Apoptotic (%) (HEK-293T; [3]): 31%
Population Fragmented Nuclei (%) (HEK-293T; [3]): 27%
Population Healthy Nuclei (%) (HEK-293T; [3]): 30%
Population Hoechst High Intensity Objects (%) (HEK-293T; [3]): 56%
Population Membrane Permeable-Phenotype (%) (HEK-293T; [3]): 18%
Population Mitochondria Different-Phenotype (%) (HEK-293T; [3]): 27%
Population Mitotic Cells (%) (HEK-293T; [3]): 68%
Population Normal (%) (HEK-293T; [3]): 43%
Population Pyknosed Nuclei (%) (HEK-293T; [3]): 42%
Population Tubulin-Different-Phenotype (%) (HEK-293T; [3]): 43%
Total Cell Count (HEK-293T; [3]): 496
Population Apoptotic (%) (HEK-293T; [4]): 14%
Population Fragmented Nuclei (%) (HEK-293T; [4]): 5%
Population Healthy Nuclei (%) (HEK-293T; [4]): 71%
Population Hoechst High Intensity Objects (%) (HEK-293T; [4]): 65%
Population Membrane Permeable-Phenotype (%) (HEK-293T; [4]): 23%
Population Mitochondria Different-Phenotype (%) (HEK-293T; [4]): 25%
Population Mitotic Cells (%) (HEK-293T; [4]): 85%
Population Normal (%) (HEK-293T; [4]): 34%
Population Pyknosed Nuclei (%) (HEK-293T; [4]): 22%
Population Tubulin-Different-Phenotype (%) (HEK-293T; [4]): 82%
Total Cell Count (HEK-293T; [4]): 798
Population Apoptotic (%) (HEK-293T; [5]): 23%
Population Fragmented Nuclei (%) (HEK-293T; [5]): 20%
Population Healthy Nuclei (%) (HEK-293T; [5]): 68%
Population Hoechst High Intensity Objects (%) (HEK-293T; [5]): 17%
Population Membrane Permeable-Phenotype (%) (HEK-293T; [5]): 18%
Population Mitochondria Different-Phenotype (%) (HEK-293T; [5]): 8%
Population Mitotic Cells (%) (HEK-293T; [5]): 76%
Population Normal (%) (HEK-293T; [5]): 82%
Population Pyknosed Nuclei (%) (HEK-293T; [5]): 10%
Population Tubulin-Different-Phenotype (%) (HEK-293T; [5]): 38%
Total Cell Count (HEK-293T; [5]): 645
Population Apoptotic (%) (HEK-293T; [6]): 8%
Population Fragmented Nuclei (%) (HEK-293T; [6]): 23%
Population Healthy Nuclei (%) (HEK-293T; [6]): 73%
Population Hoechst High Intensity Objects (%) (HEK-293T; [6]): 7%
Population Membrane Permeable-Phenotype (%) (HEK-293T; [6]): 14%
Population Mitochondria Different-Phenotype (%) (HEK-293T; [6]): 4%
Population Mitotic Cells (%) (HEK-293T; [6]): 91%
Population Normal (%) (HEK-293T; [6]): 92%
Population Pyknosed Nuclei (%) (HEK-293T; [6]): 3%
Population Tubulin-Different-Phenotype (%) (HEK-293T; [6]): 46%
Total Cell Count (HEK-293T; [6]): 2029
Population Apoptotic (%) (HEK-293T; [7]): 41%
Population Fragmented Nuclei (%) (HEK-293T; [7]): 40%
Population Healthy Nuclei (%) (HEK-293T; [7]): 21%
Population Hoechst High Intensity Objects (%) (HEK-293T; [7]): 63%
Population Membrane Permeable-Phenotype (%) (HEK-293T; [7]): 23%
Population Mitochondria Different-Phenotype (%) (HEK-293T; [7]): 38%
Population Mitotic Cells (%) (HEK-293T; [7]): 58%
Population Normal (%) (HEK-293T; [7]): 36%
Population Pyknosed Nuclei (%) (HEK-293T; [7]): 38%
Population Tubulin-Different-Phenotype (%) (HEK-293T; [7]): 41%
Total Cell Count (HEK-293T; [7]): 436
Population Apoptotic (%) (HEK-293T; [8]): 12%
Population Fragmented Nuclei (%) (HEK-293T; [8]): 7%
Population Healthy Nuclei (%) (HEK-293T; [8]): 53%
Population Hoechst High Intensity Objects (%) (HEK-293T; [8]): 69%
Population Membrane Permeable-Phenotype (%) (HEK-293T; [8]): 29%
Population Mitochondria Different-Phenotype (%) (HEK-293T; [8]): 20%
Population Mitotic Cells (%) (HEK-293T; [8]): 88%
Population Normal (%) (HEK-293T; [8]): 30%
Population Pyknosed Nuclei (%) (HEK-293T; [8]): 39%
Population Tubulin-Different-Phenotype (%) (HEK-293T; [8]): 92%
Total Cell Count (HEK-293T; [8]): 837
Growth Rate (Fibroblast; 6 h, replicate number 1, timepoint 6 hours): 0
Growth Rate (Fibroblast; 12 h, replicate number 1, timepoint 12 hours): 0
Growth Rate (Fibroblast; 18 h, replicate number 1, timepoint 18 hours): 0
Growth Rate (Fibroblast; 24 h, replicate number 1, timepoint 24 hours): 0
